Measured values pooled from the literature.
Protocols differ between the studies behind these lines.
BRAF V600E: Serine/threonine-protein kinase B-raf (BRAF, Homo sapiens, UniProt P15056, V600E)
BRAF: Serine/threonine-protein kinase B-raf (BRAF, Homo sapiens, UniProt P15056)

Compound	target	read-out	action	technique	concentration	endpoint	result
NC(=S)NN=C(CS(=O)(=O)c1ccccc1)c1ccc(F)cc1	BRAF V600E	enzyme activity	inhibitor	ATP luminescence	1 µM	inhibition	76%
CN(C)C1CCN(CC#Cc2nn(C3CCCC3)c3nc(NCc4ccccc4)ncc23)C1 (stereo not shown)	BRAF	enzyme activity	inhibitor	FRET	0.1 µM	inhibition	-3%
CCOCCn1cc(C(=O)Nc2ccc(-n3nc(-c4cccnc4)cc3C(F)(F)F)cn2)ccc1=O	BRAF V600E	cell-free assay		competition with immobilised ligand	1 µM	remaining binding	97%
COc1cc(Cl)c(C(=O)N[C@@H](CN[C@H]2CC[C@@H](N)CC2)Cc2ccc(C#N)cc2)cc1-c1ccc(CN[C@H](C)c2ccc(C)cc2)o1	BRAF	enzyme activity	inhibitor		1 µM	remaining activity	97%
Cc1c(NC(=O)c2cc(C(N)=O)nc3cc(F)ccc23)c(C(F)(F)F)nn1Cc1ccc(C#N)cc1	BRAF	cell-free assay		competition with immobilised ligand	1 µM	remaining binding	91%
Cc1ccc(C(=O)Nc2ccc(CN3CCN(C)CC3)c(C(F)(F)F)c2)cc1C#Cc1cnc2cccnn12	BRAF V600E	cell-free assay			23.5 nM	remaining signal	4.5%
CC(C)(C)c1nc(-c2cccc(NS(=O)(=O)c3c(F)cccc3F)c2F)c(-c2ccnc(N)n2)s1	BRAF V600E	enzyme activity	inhibitor	radiometric	1 µM	activity vs control	1%
N[C@@H]1CCN(c2nccc(-c3cnn4ncccc34)n2)C1	BRAF	binding			1 µM	remaining binding	100%
COc1ccc2c(O[C@@H]3C[C@H]4C(=O)N[C@]5(C(=O)O)CC5/C=C\CCCCC[C@H](NC(=O)OC5CCCC5)C(=O)N4C3)cc(-c3csc(NC(=O)C(C)C)n3)nc2c1C (stereo partly shown)	BRAF	cell-free assay		competition with immobilised ligand	1 µM	remaining binding	86%
COc1ccc(-c2csc(NN=C(CS(=O)(=O)c3ccccc3)c3ccc(F)cc3)n2)cc1	BRAF V600E	enzyme activity	inhibitor	ATP luminescence	1 µM	inhibition	72%
COc1cc2nccc(Oc3ccc(NC(=O)Nc4ccc(F)cc4F)c(F)c3)c2cc1OC	BRAF	thermal stability		DSF	10 µM	ΔTm	> 10 °C
Cc1ccc(C(CS(=O)(=O)c2ccccc2)=NNc2nc(-c3ccc(OCCCCOc4ccc(-c5csc(NN=C(CS(=O)(=O)c6ccccc6)c6ccc(C)cc6)n5)cc4)cc3)cs2)cc1	BRAF V600E	enzyme activity	inhibitor	ATP luminescence	0.1 µM	inhibition	57%
C[C@H](c1ccc(F)cc1)N(Cc1cccc(C(=O)O)c1)C(=O)c1cnc2ccccc2c1	BRAF V600E	cell-free assay		competition with immobilised ligand	1 µM	remaining binding	100%
Cc1ccc(C(CS(=O)(=O)c2ccccc2)=NNC2=NC(=O)C(=NNc3ccc(Cl)cc3)S2)cc1	BRAF V600E	enzyme activity	inhibitor	ATP luminescence	0.1 µM	inhibition	46%
Cc1c(NC(=O)c2cc(C(N)=O)nc3cc(F)ccc23)c(C(F)(F)F)nn1Cc1ccc(C(C)(C)C)cc1	BRAF V600E	cell-free assay		competition with immobilised ligand	1 µM	remaining binding	98%
Cc1ccc(C(CS(=O)(=O)c2ccccc2)=NNC2=NC(=O)C(=NNc3ccc([N+](=O)[O-])cc3)S2)cc1	BRAF V600E	enzyme activity	inhibitor	ATP luminescence	10 µM	inhibition	89%
Cc1sc(C(=O)NC2COC2)cc1-n1cc(NC(=O)Nc2c(F)cccc2Cl)cn1	BRAF	enzyme activity	inhibitor		10 µM	remaining activity	105%
Cc1ccc(C(CS(=O)(=O)c2ccccc2)=NN=C2N=C(c3ccc(C)cc3)CS2)cc1	BRAF V600E	enzyme activity	inhibitor	ATP luminescence	10 µM	inhibition	86%
Cc1ccc(NC(=O)c2ccc(CN3CCN(C)CC3)cc2)cc1Nc1nc(-c2cccnc2)cs1	BRAF	cell-free assay			0.5 µM	remaining signal	92.3%
